# ChEMBL document CHEMBL4007489, “First Bispecific Inhibitors of the Epidermal Growth Factor Receptor Kinase and the NF-κB Activity As Novel Anticancer Agents” (J Med Chem, 2017)
# Active and inactive are the calls of the source. The calls are words filed in the database; no cut-off is given here.
# Key:
# [1] = molecular target: Transcription factor p65 (Homo sapiens) (UniProt Q04206); test: Inhibition of IL-1beta-stimulated nuclear translocation of GFP-tagged NF-kappaB-p65 (unknown origin) expressed in CHO cells at 15 uM preincubated with IL-1beta for 30 mins followed by compound addition by fluorescence assay; assay type: cell-based
# Sequence of Transcription factor p65 (Homo sapiens) (Q04206 whole entry): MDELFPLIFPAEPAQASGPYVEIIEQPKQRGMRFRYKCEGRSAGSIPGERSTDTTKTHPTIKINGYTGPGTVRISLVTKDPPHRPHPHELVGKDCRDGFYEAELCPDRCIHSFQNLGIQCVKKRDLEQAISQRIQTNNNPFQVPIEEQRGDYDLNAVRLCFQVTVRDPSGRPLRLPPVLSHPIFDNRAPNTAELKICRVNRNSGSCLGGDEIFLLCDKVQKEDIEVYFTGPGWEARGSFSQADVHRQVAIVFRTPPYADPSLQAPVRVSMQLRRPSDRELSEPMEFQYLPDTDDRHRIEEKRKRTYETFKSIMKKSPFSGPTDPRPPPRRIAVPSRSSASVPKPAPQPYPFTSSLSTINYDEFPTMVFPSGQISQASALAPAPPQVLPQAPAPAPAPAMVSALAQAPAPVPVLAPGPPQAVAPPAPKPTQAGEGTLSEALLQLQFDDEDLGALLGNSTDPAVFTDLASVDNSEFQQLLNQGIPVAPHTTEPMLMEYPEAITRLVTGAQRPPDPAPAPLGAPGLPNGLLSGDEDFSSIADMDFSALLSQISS
# cells = assay type: cell-based; conditions: Homo sapiens, U-937
# MDA-MB-231 [2] = test: cells; assay type: functional; conditions: Homo sapiens, MDA-MB-231, 48 h
# A549 = test: cells; assay type: functional; conditions: Homo sapiens, A549, 48 h
# [3] = molecular target: T1, MAP kinase-interacting serine/threonine-protein kinase 2 (Homo sapiens, UniProt Q9HBH9); test: Inhibition of human full length N-terminal GST-tagged MNK2 expressed in baculovirus expression system
# Target sequence in this assay (Q9HBH9 whole entry): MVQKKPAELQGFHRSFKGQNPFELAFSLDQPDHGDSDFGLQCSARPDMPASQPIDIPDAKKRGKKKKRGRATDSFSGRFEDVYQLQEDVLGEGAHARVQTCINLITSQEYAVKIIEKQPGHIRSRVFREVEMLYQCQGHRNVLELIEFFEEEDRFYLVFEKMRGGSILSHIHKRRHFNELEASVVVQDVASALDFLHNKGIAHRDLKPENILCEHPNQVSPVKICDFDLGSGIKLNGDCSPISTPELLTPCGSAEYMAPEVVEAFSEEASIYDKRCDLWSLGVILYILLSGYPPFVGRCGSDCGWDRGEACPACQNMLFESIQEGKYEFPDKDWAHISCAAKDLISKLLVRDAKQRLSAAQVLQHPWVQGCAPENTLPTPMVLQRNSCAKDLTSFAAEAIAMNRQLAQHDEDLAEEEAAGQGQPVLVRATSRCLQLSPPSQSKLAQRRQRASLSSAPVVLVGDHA
# [4] = molecular target: Serine/threonine-protein kinase pim-1 (Homo sapiens, UniProt P11309); test: Inhibition of human recombinant full length His-tagged PIM-1 expressed in baculovirus expression system
# Sequence of Serine/threonine-protein kinase pim-1 (P11309 whole entry): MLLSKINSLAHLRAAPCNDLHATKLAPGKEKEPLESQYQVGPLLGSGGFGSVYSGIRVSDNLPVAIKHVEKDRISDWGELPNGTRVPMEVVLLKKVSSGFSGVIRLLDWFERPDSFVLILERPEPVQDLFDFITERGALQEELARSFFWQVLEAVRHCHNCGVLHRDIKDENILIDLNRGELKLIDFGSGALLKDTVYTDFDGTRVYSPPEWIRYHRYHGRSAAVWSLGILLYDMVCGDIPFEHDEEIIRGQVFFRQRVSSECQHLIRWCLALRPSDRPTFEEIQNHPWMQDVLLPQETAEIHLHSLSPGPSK
# [5] = molecular target: T1, MAP kinase-interacting serine/threonine-protein kinase 2; test: Inhibition of human full length N-terminal GST-tagged MNK2 expressed in baculovirus expression system at 5 uM
# Target sequence in this assay (Q9HBH9 whole entry, looked up): as the sequence (Q9HBH9 whole entry) above
# [6] = molecular target: Receptor tyrosine-protein kinase erbB-4 (Homo sapiens) (UniProt Q15303); test: Inhibition of N-terminal GST-tagged human recombinant ERBB4 expressed in baculovirus expression system at 5 uM
# Sequence of Receptor tyrosine-protein kinase erbB-4 (Homo sapiens) (Q15303 whole entry): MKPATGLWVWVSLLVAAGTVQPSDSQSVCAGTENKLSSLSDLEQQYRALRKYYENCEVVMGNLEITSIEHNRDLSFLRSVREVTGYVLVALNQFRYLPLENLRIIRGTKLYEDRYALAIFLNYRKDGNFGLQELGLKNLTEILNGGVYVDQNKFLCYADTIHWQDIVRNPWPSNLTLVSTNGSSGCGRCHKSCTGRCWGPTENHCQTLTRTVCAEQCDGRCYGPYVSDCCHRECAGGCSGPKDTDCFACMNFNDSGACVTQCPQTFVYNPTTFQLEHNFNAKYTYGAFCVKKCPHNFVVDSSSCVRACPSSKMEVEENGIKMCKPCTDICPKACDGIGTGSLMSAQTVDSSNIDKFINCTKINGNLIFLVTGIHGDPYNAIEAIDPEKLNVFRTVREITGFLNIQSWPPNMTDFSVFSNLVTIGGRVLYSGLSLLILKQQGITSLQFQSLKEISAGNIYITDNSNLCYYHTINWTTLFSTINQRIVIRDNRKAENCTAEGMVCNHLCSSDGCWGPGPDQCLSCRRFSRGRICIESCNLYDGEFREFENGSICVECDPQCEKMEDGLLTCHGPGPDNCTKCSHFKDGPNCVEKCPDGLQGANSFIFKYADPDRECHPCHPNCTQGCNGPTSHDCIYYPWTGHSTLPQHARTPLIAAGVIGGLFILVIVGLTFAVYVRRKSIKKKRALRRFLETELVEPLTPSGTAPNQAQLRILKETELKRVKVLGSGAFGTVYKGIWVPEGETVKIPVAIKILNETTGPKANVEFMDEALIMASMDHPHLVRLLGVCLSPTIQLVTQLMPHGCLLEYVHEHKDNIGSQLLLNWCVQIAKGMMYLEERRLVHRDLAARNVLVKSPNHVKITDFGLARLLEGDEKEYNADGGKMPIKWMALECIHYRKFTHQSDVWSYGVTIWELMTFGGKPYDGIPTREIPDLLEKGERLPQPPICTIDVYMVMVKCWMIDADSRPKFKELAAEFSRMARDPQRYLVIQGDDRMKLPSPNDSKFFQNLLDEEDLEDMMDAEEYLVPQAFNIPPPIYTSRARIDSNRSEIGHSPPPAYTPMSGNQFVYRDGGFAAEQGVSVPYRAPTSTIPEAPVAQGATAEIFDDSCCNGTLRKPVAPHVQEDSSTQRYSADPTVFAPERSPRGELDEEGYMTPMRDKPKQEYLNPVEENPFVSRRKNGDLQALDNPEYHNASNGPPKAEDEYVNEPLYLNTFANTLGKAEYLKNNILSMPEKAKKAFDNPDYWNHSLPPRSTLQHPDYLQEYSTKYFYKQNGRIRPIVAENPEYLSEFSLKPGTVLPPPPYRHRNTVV
# [7] = molecular target: T2, Proteasome component C5 (Homo sapiens) (UniProt P20618); test: Inhibition of caspase like activity of 26S proteasome derived from human MDA-MB-231 cells at 50 uM
# T2 sequence (whole entry): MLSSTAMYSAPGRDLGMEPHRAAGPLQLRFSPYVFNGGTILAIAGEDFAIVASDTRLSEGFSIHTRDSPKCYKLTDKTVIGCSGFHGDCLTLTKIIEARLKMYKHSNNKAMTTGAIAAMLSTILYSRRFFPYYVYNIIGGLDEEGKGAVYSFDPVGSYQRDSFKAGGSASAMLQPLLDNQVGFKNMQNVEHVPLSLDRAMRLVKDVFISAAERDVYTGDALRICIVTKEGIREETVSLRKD
# Method in brief: (§1)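 Total protein extract from MDA-MB-231 cells served as the source of 26S proteasome. Trypsin-like, chymotrypsin-like and caspase-like activities were each measured with a specific fluorigenic peptide substrate.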
# [8] = molecular target: Proteasome Macropain subunit (Homo sapiens) (UniProt P49721); test: Inhibition of trypsin like activity of 26S proteasome derived from human MDA-MB-231 cells at 50 uM; method in brief: as §1
# Sequence of Proteasome Macropain subunit (Homo sapiens) (P49721 whole entry): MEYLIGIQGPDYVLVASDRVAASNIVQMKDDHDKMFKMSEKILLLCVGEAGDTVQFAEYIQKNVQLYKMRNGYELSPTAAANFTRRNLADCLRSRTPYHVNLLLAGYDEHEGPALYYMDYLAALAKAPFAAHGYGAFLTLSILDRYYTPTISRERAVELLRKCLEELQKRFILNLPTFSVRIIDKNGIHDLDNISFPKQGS
# [9] = molecular target: T3, Proteasome Macropain subunit MB1 (Homo sapiens) (UniProt P28074); test: Inhibition of chymotrypsin like activity of 26S proteasome derived from human MDA-MB-231 cells at 50 uM; method in brief: as §1
# T3 sequence (whole entry): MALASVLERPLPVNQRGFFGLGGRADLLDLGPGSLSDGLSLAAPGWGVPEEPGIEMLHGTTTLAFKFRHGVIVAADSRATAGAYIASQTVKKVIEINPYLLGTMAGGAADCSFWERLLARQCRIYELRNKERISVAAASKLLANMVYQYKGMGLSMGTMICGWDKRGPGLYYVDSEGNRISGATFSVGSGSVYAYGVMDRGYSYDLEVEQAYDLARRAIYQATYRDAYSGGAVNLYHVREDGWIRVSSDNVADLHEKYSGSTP
# [10] = molecular target: Transcription factor p65 (Homo sapiens) (UniProt Q04206); test: Inhibition of TNFalpha-stimulated DNA binding activity of NF-kappaB-p65 in nuclear extracts of human MDA-MB-231 cells at 2.5 to 15 uM incubated for 12 hrs followed by TNFalpha stimulation measured after 20 mins by ELISA
# Method in brief: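 MDA-MB-231 cells exposed to compound or DMSO for 12 h, then TNFα (20 ng/mL final) for 20 min at 37 °C. Cells washed with ice-cold PBS, nuclear extracts prepared, protein measured by Bradford. 5 μg nuclear protein incubated on immobilized NF-κB response-element oligonucleotide, bound p65 detected by primary antibody and HRP secondary, absorbance 450 nm. Binding specificity checked with competing free oligonucleotide. Triplicates.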
# [11] = molecular target: Transcription factor p65 (Homo sapiens) (UniProt Q04206); test: Inhibition of TNFalpha-stimulated DNA binding activity of NF-kappaB-p65 in human MDA-MB-231 cells at 2.5 to 15 uM incubated for 12 hrs followed by TNFalpha stimulation measured after 20 mins by ELISA; assay type: cell-based
# Method in brief: (§2)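 MDA-MB-231 cells treated with compound or DMSO for 12 h; in some runs TNFα (20 ng/mL final) added for a further 20 min at 37 °C. Nuclear extracts prepared on ice and protein measured by Bradford. 5 μg of extract incubated on plate-immobilized NF-κB response element oligonucleotide. Bound complexes detected with anti-p65 primary and HRP secondary antibody, read at 450 nm. Specificity checked by competition with free oligonucleotide; triplicates.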
# [12] = molecular target: Transcription factor p65 (Homo sapiens) (UniProt Q04206); test: Inhibition of NF-kappaB-p65 binding to NF-kappaB response element oligonucleotide in nuclear extracts of 12 hrs compound pre-treated human MDA-MB-231 cells at 2.5 to 15 uM by ELISA; method in brief: as §2
# [13] = molecular target: Transcription factor p65 (Homo sapiens) (UniProt Q04206); test: Inhibition of IL-1beta-stimulated nuclear translocation of GFP-tagged NF-kappaB-p65 (unknown origin) expressed in CHO cells at 15 uM preincubated with IL-1beta for 30 mins followed by compound addition in presence of Pluronic F127 by fluorescence assay; assay type: cell-based
# Homo sapiens [14] = species on record: Homo sapiens; conditions: at 10 µM
# Homo sapiens [15] = species on record: Homo sapiens; conditions: at 2.5 to 15 µM
# in vitro [16] = conditions: chinese hamster, CHO-K1 cells
# in vitro [17] = conditions: human, HUVEC
# [18] = molecular target: T4, Epidermal growth factor receptor (Homo sapiens, UniProt P00533); test: biochemical; assay type: cell-based
# T4 sequence (P00533 whole entry): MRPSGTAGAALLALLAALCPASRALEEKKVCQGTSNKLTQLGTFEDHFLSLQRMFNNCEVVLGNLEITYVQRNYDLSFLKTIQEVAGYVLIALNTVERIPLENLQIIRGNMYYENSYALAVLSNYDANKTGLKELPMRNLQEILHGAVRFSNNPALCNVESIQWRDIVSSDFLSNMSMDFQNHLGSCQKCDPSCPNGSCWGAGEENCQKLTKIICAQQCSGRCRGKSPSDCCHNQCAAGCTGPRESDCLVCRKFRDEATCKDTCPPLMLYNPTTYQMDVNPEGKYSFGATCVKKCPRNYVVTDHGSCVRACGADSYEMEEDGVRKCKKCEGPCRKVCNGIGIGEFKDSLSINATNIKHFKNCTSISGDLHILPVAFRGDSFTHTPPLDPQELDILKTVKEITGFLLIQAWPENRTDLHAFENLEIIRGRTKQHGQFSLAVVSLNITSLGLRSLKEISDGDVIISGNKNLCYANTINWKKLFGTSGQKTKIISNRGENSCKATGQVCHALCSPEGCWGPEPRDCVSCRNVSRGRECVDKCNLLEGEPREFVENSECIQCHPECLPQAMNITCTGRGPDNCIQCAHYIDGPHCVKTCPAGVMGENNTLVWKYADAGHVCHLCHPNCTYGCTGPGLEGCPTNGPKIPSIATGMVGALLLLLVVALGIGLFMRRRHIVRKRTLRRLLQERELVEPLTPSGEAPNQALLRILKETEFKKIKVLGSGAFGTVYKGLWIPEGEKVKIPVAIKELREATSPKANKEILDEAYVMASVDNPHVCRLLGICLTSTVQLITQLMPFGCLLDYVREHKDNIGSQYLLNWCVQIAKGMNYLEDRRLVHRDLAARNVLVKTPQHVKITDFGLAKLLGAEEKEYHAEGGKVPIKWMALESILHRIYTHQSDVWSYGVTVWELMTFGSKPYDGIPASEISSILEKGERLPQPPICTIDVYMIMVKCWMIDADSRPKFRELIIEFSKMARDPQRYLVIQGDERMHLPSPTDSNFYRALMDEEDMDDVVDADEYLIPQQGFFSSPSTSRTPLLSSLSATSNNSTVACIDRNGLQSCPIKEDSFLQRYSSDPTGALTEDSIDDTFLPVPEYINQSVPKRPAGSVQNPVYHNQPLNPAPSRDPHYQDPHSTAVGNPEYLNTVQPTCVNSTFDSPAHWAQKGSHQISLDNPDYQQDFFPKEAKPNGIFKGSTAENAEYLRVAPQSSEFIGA
# MDA-MB-231 [19] = test: Potency index, ratio of gefitinib GI50 to compound GI50 for human MDA-MB-231 cells; assay type: functional
# [20] = Selectivity ratio of GI50 for CHOK1 cells to GI50 for human A549 cells
# [21] = Selectivity ratio of GI50 for CHOK1 cells to GI50 for human MDA-MB-231 cells
# [22] = Selectivity ratio of GI50 for HUVEC to GI50 for human A549 cells
# [23] = Selectivity ratio of GI50 for HUVEC to GI50 for human MDA-MB-231 cells
# [24] = molecular target: T4, Epidermal growth factor receptor; conditions: at 150 nM
inhibition [1],IC50 (cells),GI50 (MDA-MB-231 [2]),GI50 (A549),inhibition [7],inhibition [8],inhibition [9],inhibition [13],GI50 at 48 h (in vitro [16]),GI50 at 48 h (in vitro [17]),Structure (SMILES),inhibition (Homo sapiens [14]),further results
inactive,1900 nM,2100 nM,1600 nM,inactive,inactive,inactive,inactive,25700 nM,11500 nM,S=C(Nc1cccc(Cl)c1)Nc1ccc2ncnc(Nc3cccc(Br)c3)c2c1,97.4%,IC50 [3]: 2700 nM; IC50 [4]: 1200 nM; inhibition [5]: 78%; inhibition [6]: 54%; inhibition [10]: inactive; inhibition [11]: inactive; inhibition [12]: inactive; inhibition (Homo sapiens [15]): Dose-dependent effect
inactive,1000 nM,300 nM,1000 nM,inactive,inactive,inactive,inactive,52100 nM,14800 nM,Fc1ccc(NC(=S)Nc2ccc3ncnc(Nc4cccc(Br)c4)c3c2)cc1Cl,100%,IC50 [18]: 25.3 nM; RatioGI50 (MDA-MB-231 [19]): >35; RatioGI50 [20]: 52.1; RatioGI50 [21]: 173.7; RatioGI50 [22]: 14.8; RatioGI50 [23]: 49.3; inhibition [24]: 74.1%
